Source: ChEMBL document CHEMBL1154106, “Inhibitory effects of 5-benzylidene barbiturate derivatives on mushroom tyrosinase and their antibacterial activities” (Eur J Med Chem, 2009)
Values after ≈ are worked out from the molar mass of the structure shown. Active and inactive are the calls of the source. No cut-off for these calls is given here.

How the values were obtained:
[1] = biological target: T1, Tyrosinase (Agaricus bisporus, UniProt O42713); assay: Inhibition of mushroom tyrosinase
T1 sequence (O42713 whole entry): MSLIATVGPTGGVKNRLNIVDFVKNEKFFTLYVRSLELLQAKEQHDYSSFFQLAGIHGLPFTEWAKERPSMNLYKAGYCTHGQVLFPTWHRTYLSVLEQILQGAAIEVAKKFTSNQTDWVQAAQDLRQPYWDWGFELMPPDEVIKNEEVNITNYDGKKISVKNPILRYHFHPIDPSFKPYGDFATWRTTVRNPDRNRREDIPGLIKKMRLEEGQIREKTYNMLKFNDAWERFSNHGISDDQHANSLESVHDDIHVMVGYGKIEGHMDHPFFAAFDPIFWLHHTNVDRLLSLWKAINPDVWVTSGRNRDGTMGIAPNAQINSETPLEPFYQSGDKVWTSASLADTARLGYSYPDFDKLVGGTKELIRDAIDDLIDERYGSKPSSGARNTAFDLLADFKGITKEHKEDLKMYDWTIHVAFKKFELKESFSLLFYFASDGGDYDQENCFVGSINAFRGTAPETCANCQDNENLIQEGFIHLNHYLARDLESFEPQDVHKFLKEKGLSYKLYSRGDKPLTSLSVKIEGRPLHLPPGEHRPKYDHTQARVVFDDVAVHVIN
Summary of the method: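 Mushroom tyrosinase diphenolase assay: 1 mL reaction with 0.5 mM L-DOPA in 50 mM sodium phosphate buffer, pH 6.8, enzyme final 0.5 mg/mL, 25 °C. Compounds dissolved in DMSO (2.0% final); DMSO-only controls run. Dopachrome formation followed at 475 nm for 1 min. IC50 interpolated from dose–response curves; means of three experiments.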

[2] = test system: Staphylococcus; assay: Antibacterial activity against Staphylococcus albus at 1 mg/ml after 24 hrs by agar dilution method; type: functional, organism-based
[3] = test system: Staphylococcus aureus; assay: Antibacterial activity against Staphylococcus aureus after 24 hrs by agar dilution method; type: functional
Summary of the method: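 MIC by agar dilution on Mueller–Hinton agar containing twofold serial dilutions from a 1 mg/mL DMSO stock. Final levels 50, 25, 12.5, 6.25, 3.1, 1.5, 0.8, 0.4 and 0.2. Inoculum was 16–18 h cultures at 0.5 McFarland; plates incubated 37 °C for 24 h. MIC is the lowest concentration preventing visible growth; levofloxacin was the reference.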

[4] = test system: Staphylococcus epidermidis; assay: Antibacterial activity against Staphylococcus epidermidis at 1 mg/ml after 24 hrs by agar dilution method; type: functional, organism-based
Summary of the method: (§1)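 Agar well diffusion: overnight (16–18 h, 37 °C) cultures set to 0.5 McFarland and mixed into Mueller–Hinton agar. Compound stock 1 mg/mL in DMSO loaded into 6 mm wells, with DMSO as control and levofloxacin as reference. Plates incubated 37 °C for 24 h. Read-out is the diameter of the growth-inhibition zone around each well.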

[5] = biological target: T2, Tyrosinase (Agaricus bisporus) (UniProt O42713); assay: Inhibition of mushroom tyrosinase at 200 uM
T2 sequence (whole entry): T1 sequence (O42713 whole entry)
Summary of the method: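 Single-concentration check in the mushroom tyrosinase diphenolase assay. Conditions: 0.5 mM L-DOPA, 50 mM phosphate buffer pH 6.8, enzyme 0.5 mg/mL, 25 °C, 2.0% DMSO final with DMSO controls. Activity read as dopachrome absorbance at 475 nm over 1 min.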

[6] = test system: Bacillus cereus; assay: Antibacterial activity against Bacillus cereus at 1 mg/ml after 24 hrs by agar dilution method; type: functional, organism-based
[7] = test system: Pseudomonas aeruginosa; assay: Antibacterial activity against Pseudomonas aeruginosa at 1 mg/ml after 24 hrs by agar dilution method; type: functional, organism-based; summary of the method: as §1
[8] = test system: Escherichia coli; assay: Antibacterial activity against Escherichia coli at 1 mg/ml after 24 hrs by agar dilution method; type: functional, organism-based

SMILES	IC50 [1] [µM]	Activity [2]	MIC [3] [µg/mL]	Activity [4]	inhibition [5] [%]	Activity [6]	Activity [7]	Activity [8]
CCCCOCCOc1ccc(CC2C(=O)NC(=S)NC2=O)cc1	179	inactive	6.25 (≈ 17.8 µM)	inactive	78.7	inactive	inactive	inactive
O=C1NC(=S)NC(=O)C1Cc1ccc(OCCO)cc1	156	inactive	> 25	inactive	95.9	inactive	inactive	inactive
COCCCCOc1ccc(CC2C(=O)NC(=O)NC2=O)cc1	> 200	inactive	> 12.5	inactive	1.15	inactive	inactive	inactive
O=C1NC(=S)NC(=O)C1=Cc1ccc(O)cc1	14.5	inactive	3.1 (≈ 12.5 µM)	inactive	100	inactive	inactive	inactive
O=C1NC(=O)C(Cc2ccc(O)cc2)C(=O)N1	> 200	inactive	> 12.5	inactive	47.5	inactive	inactive	inactive
COCCOCCOc1ccc(C=C2C(=O)NC(=O)NC2=O)cc1	137	inactive	> 25	inactive	88.7	inactive	inactive	inactive
O=C1NC(=O)C(=Cc2ccc(OCCO)cc2)C(=O)N1	> 200	inactive	> 25	inactive	22.4	inactive	inactive	inactive
COCCOCCOc1ccc(CC2C(=O)NC(=S)NC2=O)cc1	132	inactive	> 12.5	inactive	97.5	inactive	inactive	inactive
COCCOCCOc1ccc(CC2C(=O)NC(=O)NC2=O)cc1	> 200	inactive	> 12.5	inactive	14.3	inactive	inactive	inactive
COCCOc1ccc(C=C2C(=O)NC(=O)NC2=O)cc1	75.4	inactive	> 25	inactive	100	inactive	inactive	inactive
COCCOc1ccc(CC2C(=O)NC(=O)NC2=O)cc1	> 200	inactive	> 12.5	inactive	23.1	inactive	inactive	inactive
O=C1CC(=O)NC(=O)N1 [BARBITURIC ACID]	> 200				5.95			
COCCOCCOc1ccc(C=C2C(=O)NC(=S)NC2=O)cc1	34.2	inactive	> 12.5	inactive	100	inactive	inactive	inactive
COCCOc1ccc(C=C2C(=O)NC(=S)NC2=O)cc1	28.4	inactive	> 12.5	inactive	100	inactive	inactive	inactive
